Test results taken from BindingDB's records for doi:10.1016/j.ejmech.2017.02.062 (Padmashri Vikhe Patil College of Arts, 2017).

Molecular target: T1, Retinoblastoma-associated protein (Homo sapiens, UniProt P06400)
T1 sequence (P06400 whole entry): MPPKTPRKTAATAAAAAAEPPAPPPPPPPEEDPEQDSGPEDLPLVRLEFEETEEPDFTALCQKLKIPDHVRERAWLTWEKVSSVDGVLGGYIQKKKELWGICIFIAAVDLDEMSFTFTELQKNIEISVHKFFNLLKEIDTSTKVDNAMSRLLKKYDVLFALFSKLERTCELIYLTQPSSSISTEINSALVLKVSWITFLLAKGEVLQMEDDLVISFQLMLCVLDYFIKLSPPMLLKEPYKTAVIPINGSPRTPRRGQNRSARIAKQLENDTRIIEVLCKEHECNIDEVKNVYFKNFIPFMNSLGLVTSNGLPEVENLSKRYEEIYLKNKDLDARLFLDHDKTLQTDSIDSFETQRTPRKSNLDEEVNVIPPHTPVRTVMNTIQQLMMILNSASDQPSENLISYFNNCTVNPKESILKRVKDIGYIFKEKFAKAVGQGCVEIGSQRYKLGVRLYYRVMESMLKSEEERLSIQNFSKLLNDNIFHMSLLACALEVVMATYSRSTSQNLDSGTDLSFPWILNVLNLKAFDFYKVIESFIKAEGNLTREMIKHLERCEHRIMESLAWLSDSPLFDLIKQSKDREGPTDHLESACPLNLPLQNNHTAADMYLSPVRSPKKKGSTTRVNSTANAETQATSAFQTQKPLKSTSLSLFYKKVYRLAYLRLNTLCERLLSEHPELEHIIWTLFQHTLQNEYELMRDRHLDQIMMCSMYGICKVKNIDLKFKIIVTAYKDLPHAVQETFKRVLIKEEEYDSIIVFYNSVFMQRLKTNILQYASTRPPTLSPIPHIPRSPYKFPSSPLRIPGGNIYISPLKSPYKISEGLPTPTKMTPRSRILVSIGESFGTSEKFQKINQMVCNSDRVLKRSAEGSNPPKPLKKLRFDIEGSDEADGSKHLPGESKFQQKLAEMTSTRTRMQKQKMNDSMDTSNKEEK
Assay: ChEBML_1684306

| IC50 [µM] | Compound |
| --- | --- |
| 15 | c1ccc2c3c([nH]c2c1)C(NC1CCCCC1)CCC3 (stereo not drawn) |
| 10 | c1ccc2c3c([nH]c2c1)C(NC1CCCC1)CCC3 (stereo not drawn) |
| 9.2 | O=S(=O)(NC1CCCc2c1[nH]c1ccccc21)c1ccc(F)cc1 (stereo not drawn) |
| > 100 | N#Cc1ccc(S(=O)(=O)NC2CCCc3c2[nH]c2ccccc32)cc1 (stereo not drawn) |
| 10 | c1ccc2c3c([nH]c2c1)CC(NC1CCCC1)CC3 (stereo not drawn) |
| 17.3 | CC1CCC(NC2CCc3c([nH]c4ccccc34)C2)C1 (stereo not drawn) |
| > 100 | c1ccc2c3c([nH]c2c1)CC(NC1CCOCC1)CC3 (stereo not drawn) |
| 9.5 | O=S(=O)(NC1CCc2c([nH]c3ccccc23)C1)c1ccc(F)cc1 (stereo not drawn) |
| > 100 | N#Cc1ccc(S(=O)(=O)NC2CCc3c([nH]c4ccccc34)C2)cc1 (stereo not drawn) |
| > 100 | COc1cccc(C(=O)NC2CCc3c([nH]c4ccccc34)C2)c1 (stereo not drawn) |
| > 100 | O=C(NC1CCc2c([nH]c3ccccc23)C1)c1ccccc1F (stereo not drawn) |
| 6.92 | c1ccc(CNC2CCc3c([nH]c4ccccc34)C2)cc1 (stereo not drawn) |
| 2 | Cc1ccc2[nH]c3c(c2c1)CCC(NC1CCC(C)C1)C3 (stereo not drawn) |
| 2.2 | Cc1ccc2[nH]c3c(c2c1)CCC(NCc1ccccc1)C3 (stereo not drawn) |
| 4.81 | CC1CCC(NC2CCCc3c2[nH]c2ccc([N+](=O)[O-])cc32)C1 (stereo not drawn) |
| 3.5 | Cc1ccc(CNC2CCc3c(n(C)c4ccccc34)C2)cc1 (stereo not drawn) |
| > 100 | O=S(=O)(NC1CCCc2c1[nH]c1ccccc21)c1cccnc1 (stereo not drawn) |
| 11 | c1ccc2c3c([nH]c2c1)CC(NC1CCCCC1)CC3 (stereo not drawn) |
| > 100 | O=S(=O)(NC1CCc2c([nH]c3ccccc23)C1)c1cccnc1 (stereo not drawn) |
| 100 | O=C(NC1CCc2c([nH]c3ccccc23)C1)c1cccc(F)c1 (stereo not drawn) |
| 4.1 | Cc1ccc(CNC2CCc3c([nH]c4ccccc34)C2)cc1 (stereo not drawn) |
| 2.9 | Cc1ccc(CNC2CCc3c([nH]c4ccc(C)cc34)C2)cc1 (stereo not drawn) |

Molecular target: T1, Retinoblastoma-associated protein
Assay: Inhibition of retinoblastoma protein phosphorylation in human MDA-MB-231 cells after 16 hrs by Hoechst 33342 staining based fluorescence assay
Summary of the method: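 Fixation in 3.7% formaldehyde, 0.1% Triton X permeabilization, anti-pRb primary with Dylight 549 secondary; nuclei counterstained with Hoechst 33342; high-content imaging on ArrayScan reader.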

| IC50 [µM] | Compound |
| --- | --- |
| 15 | CC1CCC(NC2CCCc3c2[nH]c2ccccc32)C1 (stereo not drawn) |
